According to PMC9359741 (Clinical Cancer Research, 2022):
Values joined by “and” are separate entries in the source; they are usually repeats but may differ in a detail not shown here. Equal entries are not always repeated.

Legend:
Type in all cases: in vivo, human
[1] = tested on: patients with PDA, PD-1/PD-L1 IR advanced solid tumors or prOVCA; assay: Phase 2, ARRY-382 300 mg QD plus pembrolizumab 200 mg IV Q3W: adverse events; conditions: for Deaths: mostly disease progression
Summary of the method: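 Open-label study at 12 US centres with three cohorts: pancreatic ductal adenocarcinoma after ≥1 prior systemic line; tumours progressing on anti-PD-1/PD-L1; ovarian, peritoneal or fallopian cancer progressing ≤6 months after ≥4 platinum cycles. Oral test compound 300 mg QD plus anti-PD-1 antibody 200 mg IV every 3 weeks. AEs, SAEs and labs graded by CTCAE v4.03 in all dosed patients; descriptive summary.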

CSF-1R = assay: Phase 2 pharmacodynamic biomarkers; conditions: cycle 1 day 15 compared with cycle 1 day 1
Summary of the method: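 Blood was drawn for serum CSF-1 and CTX, plus serum osteoprotegerin and non-classical monocytes in Phase 2. Urine was collected for NTX. Samples were taken pre-dose on cycle 1 days 1, 8 and 15, on day 1 of later cycles and at discontinuation. Mean change on cycle 1 day 15 versus cycle 1 day 1 was summarized descriptively, with outliers excluded.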

[2] = Phase 1b plasma pharmacokinetics of ARRY-382 and metabolites; conditions: for RAUC (accumulation ratio), geometric mean (geometric %CV) / Ctrough, geometric mean (geometric %CV) / RCmax (accumulation ratio), geometric mean (geometric %CV) / AUC(0-t) / Cmax / Tmax: Phase 1b; for AUC / AUC(0-t) / Cmax / Tmax: human, plasma, oral; for AUC(0-t): AUClast; for AUC(0-t) / Cmax: geometric mean (geometric %CV); for Tmax: median (range)
Summary of the method: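 Blood was collected for plasma test compound and its N-oxide, N-desmethyl and sulfate metabolites. Trough samples were taken ≤120 min before the oral dose on cycle 1 day 15 and day 1 of cycles 3–6. Doses were 200–400 mg QD in Phase 1b and 300 mg QD in Phase 2. Non-compartmental parameters were estimated per patient in the PK set, reported as geometric mean (geometric %CV) and Tmax as median (range).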

[3] = Cycle 2 day 1, ARRY-382 200 mg, n = 4
[4] = Cycle 2 day 1, ARRY-382 300 mg, n = 4
[5] = Cycle 2 day 1, ARRY-382 400 mg, n = 3
[6] = 200 mg, Cycle 1 day 1, ARRY-382 200 mg, n = 6
[7] = 200 mg, Cycle 2 day 1, ARRY-382 200 mg, n = 4
[8] = 300 mg, Cycle 1 day 1, ARRY-382 300 mg, n = 6
[9] = 300 mg, Cycle 2 day 1, ARRY-382 300 mg, n = 4
[10] = 400 mg, Cycle 1 day 1, ARRY-382 400 mg, n = 7
[11] = 400 mg, Cycle 2 day 1, ARRY-382 400 mg, n = 3

## Cc1cccc(Cn2nc(C3CC3)c3c(NC(=O)c4cnc5cc(OCCN6CCN(C)CC6)ccn45)cccc32)n1 [ARRY-382]
[1]; PD-1/PD-L1 IR
  ARRY-382-related SAEs: 15.8%
  ARRY-382-related fatigue: 47.4%
  ARRY-382-related grade ≥3 AEs: 57.9%
  ARRY-382-related increased CPK: 47.4%
  ARRY-382-related nausea: 42.1%
  Dose reduction or interruption of ARRY-382 due to AEs: 13 (68.4%) n (%)
  Patients with ≥1 dose reduction or interruption of ARRY-382: 15 (78.9%) n (%)
  Permanent discontinuations due to AEs: 1 (5.3%) n (%)
  Deaths: 10 (52.6%) n (%)
[1]; PD-1/PD-L1 IR, N = 19
  ARRY-382-related AEs: ALT increased: 2 (10.5) n (%)
  ARRY-382-related AEs: AST increased: 6 (31.6) n (%)
  ARRY-382-related AEs: All AEs: 17 (89.5%) n (%) and 17 (89.5) n (%)
  ARRY-382-related AEs: Amylase increased: 4 (21.1) n (%)
  ARRY-382-related AEs: Blood CPK increased: 9 (47.4) n (%)
  ARRY-382-related AEs: Decreased appetite: 3 (15.8) n (%)
  ARRY-382-related AEs: Diarrhea: 5 (26.3) n (%)
  ARRY-382-related AEs: Fatigue: 9 (47.4) n (%)
  ARRY-382-related AEs: Nausea: 8 (42.1) n (%)
  ARRY-382-related AEs: Vomiting: 7 (36.8) n (%)
[1]; PDA
  ARRY-382-related SAEs: 11.1%
  ARRY-382-related fatigue: 33.3%
  ARRY-382-related grade ≥3 AEs: 25.9%
  ARRY-382-related increased AST: 18.5%
  ARRY-382-related increased CPK: 18.5%
  ARRY-382-related nausea: 18.5%
  Dose reduction or interruption of ARRY-382 due to AEs: 10 (37.0%) n (%)
  Patients with ≥1 dose reduction or interruption of ARRY-382: 16 (59.3%) n (%)
  Permanent discontinuations due to AEs: 4 (14.8%) n (%)
  Deaths: 20 (74.1%) n (%)
[1]; PDA, N = 27
  ARRY-382-related AEs: ALT increased: 4 (14.8) n (%)
  ARRY-382-related AEs: AST increased: 5 (18.5) n (%)
  ARRY-382-related AEs: All AEs: 17 (63.0%) n (%) and 17 (63.0) n (%)
  ARRY-382-related AEs: Amylase increased: 2 (7.4) n (%)
  ARRY-382-related AEs: Blood CPK increased: 5 (18.5) n (%)
  ARRY-382-related AEs: Decreased appetite: 5 (18.5) n (%)
  ARRY-382-related AEs: Diarrhea: 4 (14.8) n (%)
  ARRY-382-related AEs: Fatigue: 9 (33.3) n (%)
  ARRY-382-related AEs: Nausea: 5 (18.5) n (%)
  ARRY-382-related AEs: Vomiting: 2 (7.4) n (%)
[1]; Total, N = 57
  ARRY-382-related AEs: ALT increased: 10 (17.5) n (%)
  ARRY-382-related AEs: AST increased: 15 (26.3) n (%)
  ARRY-382-related AEs: All AEs: 43 (75.4%) n (%) and 43 (75.4) n (%)
  ARRY-382-related AEs: Amylase increased: 6 (10.5) n (%)
  ARRY-382-related AEs: Blood CPK increased: 16 (28.1) n (%)
  ARRY-382-related AEs: Decreased appetite: 8 (14.0) n (%)
  ARRY-382-related AEs: Diarrhea: 9 (15.8) n (%)
  ARRY-382-related AEs: Fatigue: 18 (31.6) n (%)
  ARRY-382-related AEs: Nausea: 16 (28.1) n (%)
  ARRY-382-related AEs: Vomiting: 10 (17.5) n (%)
[1]; in each cohort
  Patients with ≥1 TEAE: > 90%
[1]; overall
  Patients with a Grade 4 AE: 7 (12.3%) n (%)
  Patients with a grade 3 AE: 33 (57.9%) n (%)
  Periorbital edema: 7.0%
[1]; overall, none related to study treatment
  Patients with a grade 5 AE: 3 (5.3%) n (%)
[1]; prOVCA
  ARRY-382-related SAEs: 0.0%
  ARRY-382-related grade ≥3 AEs: 45.5%
  Dose reduction or interruption of ARRY-382 due to AEs: 7 (63.6%) n (%)
  Patients with ≥1 dose reduction or interruption of ARRY-382: 7 (63.6%) n (%)
  Permanent discontinuations due to AEs: 1 (9.1%) n (%)
  Treatment discontinuations due to AEs (primary reason): 2 (18.2%) n (%)
  Deaths: 5 (45.5%) n (%)
[1]; prOVCA, N = 11
  ARRY-382-related AEs: ALT increased: 4 (36.4) n (%)
  ARRY-382-related AEs: AST increased: 4 (36.4) n (%)
  ARRY-382-related AEs: All AEs: 9 (81.8%) n (%) and 9 (81.8) n (%)
  ARRY-382-related AEs: Amylase increased: 0 (0.0) n (%)
  ARRY-382-related AEs: Blood CPK increased: 2 (18.2) n (%)
  ARRY-382-related AEs: Decreased appetite: 0 (0.0) n (%)
  ARRY-382-related AEs: Diarrhea: 0 (0.0) n (%)
  ARRY-382-related AEs: Fatigue: 0 (0.0) n (%)
  ARRY-382-related AEs: Nausea: 3 (27.3) n (%)
  ARRY-382-related AEs: Vomiting: 1 (9.1) n (%)
CSF-1R
  Change in mean CTX or NTX: no significant changes
[2]; Cycle 2 day 1, ARRY-382 200 mg, n = 3
  RAUC (accumulation ratio), geometric mean (geometric %CV): 3.03 (47.9)
[2]; [3]
  Ctrough, geometric mean (geometric %CV): 576 (59.5) ng/mL
  RCmax (accumulation ratio), geometric mean (geometric %CV): 2.53 (48.2)
[2]; Cycle 2 day 1, ARRY-382 300 mg, n = 2
  RAUC (accumulation ratio), geometric mean (geometric %CV): 1.92 (NC)
[2]; [4]
  Ctrough, geometric mean (geometric %CV): 667 (27.7) ng/mL
  RCmax (accumulation ratio), geometric mean (geometric %CV): 2.51 (95.7)
[2]; Cycle 2 day 1, ARRY-382 400 mg, n = 2
  RAUC (accumulation ratio), geometric mean (geometric %CV): 3.52 (NC)
[2]; [5]
  Ctrough, geometric mean (geometric %CV): 627 (126) ng/mL
  RCmax (accumulation ratio), geometric mean (geometric %CV): 2.28 (54.2)
[2]; 200 mg
  AUC: 22800 ng·h/mL
[2]; [6]
  AUC(0-t): 3720 ng·h/mL
  Cmax: 773 ng/mL
  Tmax: 2 h
[2]; [7]
  AUC(0-t): 22800 ng·h/mL
  Cmax: 1560 ng/mL
  Tmax: 2 h
[2]; 300 mg
  AUC: 30600 ng·h/mL
[2]; [8]
  AUC(0-t): 4890 ng·h/mL
  Cmax: 995 ng/mL
  Tmax: 4.01 h
[2]; [9]
  AUC(0-t): 30600 ng·h/mL
  Cmax: 2260 ng/mL
  Tmax: 4.18 h
[2]; 400 mg
  AUC: 30800 ng·h/mL
[2]; [10]
  AUC(0-t): 6790 ng·h/mL
  Cmax: 1330 ng/mL
  Tmax: 4.07 h
[2]; [11]
  AUC(0-t): 30800 ng·h/mL
  Cmax: 2560 ng/mL
  Tmax: 1.98 h
